Assay results: ChEMBL document CHEMBL2202972, “Synthesis and biological evaluation of 2-substituted-4-(3',4',5'-trimethoxyphenyl)-5-aryl thiazoles as anticancer agents” (Bioorg Med Chem, 2012)
Calls of active or inactive are those of the source. The rule behind the calls is not given here.

Legend:
[1] = Inhibition of bovine brain tubulin polymerization preincubated for 15 mins by turbidimetric analysis; parameters: species or system Bos taurus
Procedure, shortened: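 Bovine brain tubulin (10 μM) in glutamate buffer preincubated with varying compound concentrations for 15 min at 30 °C, then chilled to 0 °C. GTP 0.4 mM added and mixtures warmed to 30 °C in a spectrophotometer; assembly followed by turbidity at 350 nm.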

[2] = test system: HT-29; experiment: Antiproliferative activity against human HT-29 cells after 72 hrs by MTT assay; type: functional, cell-based; conditions: HT-29, 72 h
[3] = test system: Jurkat; experiment: Antiproliferative activity against human Jurkat cells after 72 hrs by MTT assay; type: functional, cell-based
Procedure, shortened: (§1)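 Cells seeded at 8 × 10³ per well and incubated 18 h at 37 °C, 5% CO₂, then exposed to a range of compound concentrations for 72 h at 37 °C. Jurkat and HL-60 were grown in RPMI-1640, the others in DMEM, with penicillin, streptomycin and 10% FBS. DMSO stocks (10 mM); DMSO ≤0.25% final. Viability by MTT. […] Mean ± SE of ≥3 independent experiments.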

[4] = test system: MCF7; experiment: Antiproliferative activity against human MCF7 cells after 72 hrs by MTT assay; type: functional, cell-based; conditions: MCF7, 72 h
[5] = test system: HL-60; experiment: Antiproliferative activity against human HL60 cells after 72 hrs by MTT assay; type: functional, cell-based; conditions: HL-60, 72 h
[6] = test system: A549; experiment: Antiproliferative activity against human A549 cells after 72 hrs by MTT assay; type: functional, cell-based; conditions: A549, 72 h
[7] = test system: HeLa; experiment: Antiproliferative activity against human HeLa cells after 72 hrs by MTT assay; type: functional, cell-based
[8] = test system: A549; experiment: Resistance ratio of IC50 for human taxol-resistant A549-T12 cells expressing tubulin mutant gene to IC50 for human A549 cells; type: functional
[9] = test system: CCRF-CEM; experiment: Resistance ratio of IC50 for human vinblastine-resistant CEM/VBL100 cells overexpressing P-glycoprotein to IC50 for human CEM cells; type: functional
[10] = test system: LoVo; experiment: Resistance ratio of IC50 for human doxorubicin-resistant LoVo/DX cells overexpressing P-glycoprotein to IC50 for human LoVo cells; type: functional
[11] = test system: HeLa; experiment: Downregulation of Xiap expression in human HeLa cells at 250 to 500 nM after 24 hrs by Western blot analysis; type: functional, cell-based
Procedure, shortened: (§2)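 HeLa cells treated for 24 or 48 h, washed twice with ice-cold PBS and lysed on ice 30 min; lysates spun at 15000 ×g, 4 °C. Protein (20 μg) resolved by SDS–PAGE on 7.5–15% gels and blotted to PVDF. Specific primary antibodies for 2 h at room temperature, then peroxidase secondary for 60 min, ECL detection. Membranes stripped and reprobed for β-actin as loading control.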

[12] = test system: HeLa; experiment: Downregulation of Mcl-1 expression in human HeLa cells at 250 to 500 nM after 24 hrs by Western blot analysis; type: functional, cell-based; procedure, shortened: as §2
[13] = test system: HeLa; experiment: Effect on Bax expression in human HeLa cells at 250 to 500 nM after 24 to 48 hrs by Western blot analysis; type: functional, cell-based; procedure, shortened: as §2
[14] = test system: HeLa; experiment: Downregulation of Bcl-2 expression in human HeLa cells at 250 to 500 nM after 24 to 48 hrs by Western blot analysis; type: functional, cell-based; procedure, shortened: as §2
[15] = test system: HeLa; experiment: Induction of apoptosis in human HeLa cells assessed as appearance of cleaved caspase-8 protein at 250 to 500 nM after 24 to 48 hrs by Western blot analysis; type: functional, cell-based; procedure, shortened: as §2
[16] = test system: HeLa; experiment: Induction of apoptosis in human HeLa cells assessed as disappearance of uncleaved caspase-2 protein at 250 to 500 nM after 24 to 48 hrs by Western blot analysis; type: functional, cell-based; procedure, shortened: as §2
[17] = test system: HeLa; experiment: Induction of apoptosis in human HeLa cells assessed as ROS production; type: functional, cell-based
[18] = test system: HeLa; experiment: Induction of apoptosis in human HeLa cells assessed as mitochondrial polarization; type: functional, cell-based
[19] = test system: HeLa; experiment: Induction of apoptosis in human HeLa cells assessed as effect on caspase-9 activation at 250 to 500 nM after 24 to 48 hrs by Western blot analysis; type: functional, cell-based; procedure, shortened: as §2
[20] = test system: HeLa; experiment: Induction of apoptosis in human HeLa cells assessed as increase in caspase-3-mediated PARP cleavage at 250 to 500 nM after 24 to 48 hrs by Western blot analysis; type: functional, cell-based; procedure, shortened: as §2
[21] = test system: HeLa; experiment: Induction of apoptosis in human HeLa cells assessed as caspase-3 activation at 250 to 500 nM after 24 to 48 hrs by Western blot analysis; type: functional, cell-based; procedure, shortened: as §2
[22] = test system: HeLa; experiment: Induction of apoptosis in human HeLa cells at 500 nM after 24 to 48 hrs by Annexin V-FITC/propidium iodide staining based biparametric cytofluorimetric analysis; type: functional, cell-based
Procedure, shortened: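 HeLa cells treated at 250 or 500 nM for 24 or 48 h, then labelled with annexin-V-FITC (phosphatidylserine) plus propidium iodide. Red and green fluorescence measured by biparametric flow cytometry. Mean ± SEM of three independent experiments.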

[23] = test system: HeLa; experiment: Effect on cyclin B expression in human HeLa cells at 250 to 500 nM after 24 hrs by Western blot analysis; type: functional, cell-based; procedure, shortened: as §2
[24] = target: T1, M-phase inducer phosphatase 3 (Homo sapiens) (UniProt P30307); experiment: Induction of cdc25C phosphorylation in human HeLa cells assessed as cdc2 kinase dephosphorylation at Tyr15 in human HeLa cells at 250 to 500 nM after 24 to 48 hrs by Western blot analysis; type: cell-based; procedure, shortened: as §2
T1 sequence (whole entry): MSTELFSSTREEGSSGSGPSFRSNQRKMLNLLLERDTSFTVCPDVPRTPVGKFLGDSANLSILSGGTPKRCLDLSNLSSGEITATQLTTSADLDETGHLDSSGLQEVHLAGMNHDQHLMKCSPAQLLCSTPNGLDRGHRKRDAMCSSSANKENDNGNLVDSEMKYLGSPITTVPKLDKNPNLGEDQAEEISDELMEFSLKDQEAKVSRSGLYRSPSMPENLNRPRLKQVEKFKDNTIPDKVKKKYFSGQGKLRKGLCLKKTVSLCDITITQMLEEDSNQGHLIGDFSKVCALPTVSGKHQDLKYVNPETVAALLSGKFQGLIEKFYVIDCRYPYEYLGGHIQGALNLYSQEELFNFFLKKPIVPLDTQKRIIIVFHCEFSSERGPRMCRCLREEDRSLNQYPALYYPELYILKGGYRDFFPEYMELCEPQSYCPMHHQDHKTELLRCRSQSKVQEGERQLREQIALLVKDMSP

[25] = target: T1, M-phase inducer phosphatase 3 (Homo sapiens); experiment: Induction of cdc25C phosphorylation in human HeLa cells at 250 to 500 nM after 24 to 48 hrs by Western blot analysis; type: cell-based; procedure, shortened: as §2
[26] = test system: Jurkat; experiment: Cell cycle arrest in human Jurkat cells assessed as accumulation of cells at G2/M phase at 125 nM after 24 hrs by propidium iodide staining based flow cytometric analysis; type: functional
Procedure, shortened: (§3)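 HeLa or Jurkat cells (5 × 10⁵, exponential growth) treated 24 h with 31–500 nM compound. Cells fixed in ice-cold 70% ethanol, treated with lysis buffer containing RNase A and 0.1% Triton X-100, then stained with propidium iodide. DNA content measured by flow cytometry to give phase distribution. Mean ± SEM of three independent experiments.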

[27] = test system: HeLa; experiment: Cell cycle arrest in human HeLa cells assessed as accumulation of cells at G2/M phase at 125 nM after 24 hrs by propidium iodide staining based flow cytometric analysis; type: functional; procedure, shortened: as §3
[28] = species: Bos taurus; experiment: Displacement of [3H]colchicine from tubulin in bovine brain at 5 uM DEAE-cellulose filter method
[29] = Antiproliferative activity against human taxol-resistant A549-T12 cells expressing tubulin mutant gene after 72 hrs by MTT assay; type: functional, cell-based; conditions: A549, 72 h
Procedure, shortened: (§4)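 Resistant sublines cultured under selection: LoVo^Doxo (doxorubicin-resistant LoVo subclone) in complete Ham's F12 with doxorubicin 0.1 μg/mL; A549-T12 in complete DMEM with taxol 12 nM. Seeded at 8 × 10³ per well, 18 h preincubation, then 72 h compound exposure at 37 °C. MTT read-out.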

[30] = Antiproliferative activity against human vinblastine-resistant CEM/VBL100 cells overexpressing P-glycoprotein after 72 hrs by MTT assay; type: functional, cell-based; conditions: CEM/VBL100, 72 h
[31] = test system: CCRF-CEM; experiment: Antiproliferative activity against human CEM cells after 72 hrs by MTT assay; type: functional, cell-based
[32] = Antiproliferative activity against human doxorubicin-resistant LoVo/DX cells overexpressing P-glycoprotein after 72 hrs by MTT assay; type: functional, cell-based; procedure, shortened: as §4
[33] = test system: LoVo; experiment: Antiproliferative activity against human LoVo cells after 72 hrs by MTT assay; type: functional, cell-based; procedure, shortened: as §1
[34] = Growth inhibition of human resting PBL after 72 hrs by MTT assay; type: cell-based; conditions: resting peripheral blood lymphocytes (PBL)
[35] = test system: PBL; experiment: Growth inhibition of PHA-stimulated human PBL after 72 hrs by MTT assay; type: functional
[36] = test system: HeLa; experiment: Induction of survivin phosphorylation at Thr34 in human HeLa cells at 250 to 500 nM after 24 to 48 hrs by Western blot analysis

## CCOc1ccc(-c2sc(N(C)C)nc2-c2cc(OC)c(OC)c(OC)c2)cc1
[1]
  IC50: > 20000 nM
[2]
  IC50: 6030 nM
[3]
  IC50: 4150 nM
[4]
  IC50: > 10000 nM
[5]
  IC50: 303 nM
[6]
  IC50: > 10000 nM
[7]
  IC50: 3260 nM

## COc1cc(-c2nc(C)sc2-c2ccc(C)cc2)cc(OC)c1OC
[2]
  IC50: 722 nM
[3]
  IC50: 517 nM
[4]
  IC50: 1740 nM
[5]
  IC50: 1510 nM
[6]
  IC50: 1950 nM
[7]
  IC50: 1100 nM

## COc1cc(-c2nc(C)sc2-c2ccc3ccccc3c2)cc(OC)c1OC
[8]
  Ratio IC50: 1
[9]
  Ratio IC50: 1.4
[10]
  Ratio IC50: 2.1
[11]
  Activity: Active
[12]
  Activity: Active
[13]
  Activity: inactive
[14]
  Activity: Active
[15]
  Activity: Active
[16]
  Activity: Active
[17]
  Activity: Active
[18]
  Activity: Active
[19]
  Activity: inactive
[20]
  Activity: Active
[21]
  Activity: Active
[22]
  Activity: Active
[23]
  Activity: inactive
[24]
  Activity: Active
[25]
  Activity: Active
[26]
  Activity: Active
[27]
  Activity: Active
[28]
  inhibition: 66%
[1]
  IC50: 1100 nM
[29]
  IC50: 121 nM
[30]
  IC50: 88 nM
[31]
  IC50: 61 nM
[32]
  IC50: 150 nM
[33]
  IC50: 72 nM
[34]
  GI50 at 72 h: 1270 nM
[35]
  GI50: 285 nM
[2]
  IC50: 702 nM
[3]
  IC50: 48.6 nM
[4]
  IC50: 33.4 nM
[5]
  IC50: 205 nM
[7]
  IC50: 82.1 nM
[36]
  Activity: Active

## COc1cc(-c2nc(C)sc2-c2ccc(C(F)(F)F)cc2)cc(OC)c1OC
[2]
  IC50: 396 nM
[3]
  IC50: 7110 nM
[4]
  IC50: > 10000 nM
[5]
  IC50: > 10000 nM
[6]
  IC50: 4290 nM
[7]
  IC50: 3830 nM

## CNc1nc(-c2cc(OC)c(OC)c(OC)c2)c(-c2ccc3ccccc3c2)s1
[28]
  inhibition: 78%
[1]
  IC50: 960 nM
[2]
  IC50: 38.2 nM
[3]
  IC50: 51.1 nM
[4]
  IC50: 21.1 nM
[5]
  IC50: 143 nM
[6]
  IC50: 151 nM
[7]
  IC50: 128 nM

## COc1ccc(-c2sc(N(C)C)nc2-c2cc(OC)c(OC)c(OC)c2)cc1
[1]
  IC50: > 20000 nM
[2]
  IC50: 497 nM
[3]
  IC50: 7600 nM
[4]
  IC50: 8360 nM
[5]
  IC50: 1890 nM
[6]
  IC50: > 10000 nM
[7]
  IC50: 3370 nM

## COc1cc(-c2nc(N(C)C)sc2-c2ccc3ccccc3c2)cc(OC)c1OC
[1]
  IC50: > 20000 nM
[2]
  IC50: 729 nM
[3]
  IC50: 836 nM
[4]
  IC50: 2380 nM
[5]
  IC50: 2570 nM
[6]
  IC50: 2900 nM
[7]
  IC50: 1400 nM

## COc1ccc(-c2sc(C)nc2-c2cc(OC)c(OC)c(OC)c2)cc1
[2]
  IC50: 1420 nM
[3]
  IC50: 1760 nM
[4]
  IC50: 606 nM
[5]
  IC50: 3430 nM
[6]
  IC50: 2560 nM
[7]
  IC50: 500 nM
